Data taken from ChEMBL document CHEMBL1932992, “Synthesis and anticonvulsant activity of 1-(8-(benzyloxy)quinolin-2-yl)-6-substituted-4,6-diazaspiro[2,4]heptane-5,7-diones” (Eur J Med Chem, 2012).
The source made the active and inactive calls.

Tested on: not listed separately
Assay: Neurotoxicity in ip dosed Kunming mouse assessed as minimal motor impairment after 0.5 hrs by rotarod test
Assay type: toxicity, organism-based
Details: in vivo

Row | SMILES | MTD at 0.5 h [mg/kg] | TD50 at 0.5 h [mg/kg]
1 | O=C1NC2(CC2c2ccc3cccc(OCc4ccccc4)c3n2)C(=O)N1c1ccccc1 (racemic) | 300 | –
2 | O=C1NC(=O)C2(CC2c2ccc3cccc(OCc4ccccc4)c3n2)N1 (racemic) | 300 | –
3 | O=C1NC2(CC2c2ccc3cccc(OCc4ccccc4)c3n2)C(=O)N1c1ccc(Br)cc1 (racemic) | 100 | –
4 | O=C1NC2(CC2c2ccc3cccc(OCc4ccccc4)c3n2)C(=O)N1c1ccc(Cl)cc1 (racemic) | 100 | –
5 | CCC(CO)N1C(=O)NC2(CC2c2ccc3cccc(OCc4ccccc4)c3n2)C1=O (racemic) | – | 365
6 | O=C1NC2(CC2c2ccc3cccc(OCc4ccccc4)c3n2)C(=O)N1c1cc(Cl)cc(Cl)c1 (racemic) | 300 | –
7 | COc1ccc(N2C(=O)NC3(CC3c3ccc4cccc(OCc5ccccc5)c4n3)C2=O)cc1 (racemic) | – | 433

Tested on: Mus musculus
Assay: Anticonvulsant activity in ip dosed Kunming mouse assessed as protection against maximal electroshock-induced seizure after 0.5 hrs
Assay type: functional
Details: read-out: MED
How it was run: (§1)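 Male Kunming mice (20 ± 2.0 g) received ip 30, 100 or 300 mg/kg as a suspension in 0.5% methylcellulose, one to four mice per dose. At 0.5 h and 4.0 h, a 60-Hz, 50-mA current was applied for 0.25 s via corneal electrodes. Protection meant no hindlimb tonic extension. The value is the minimal dose protecting half or more of the mice.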

Row | SMILES | minimal effective dose [mg/kg]
8 | O=C1NC2(CC2c2ccc3cccc(OCc4ccccc4)c3n2)C(=O)N1c1ccc(F)cc1 (racemic) | 300
9 | O=C1NC(=O)C2(CC2c2ccc3cccc(OCc4ccccc4)c3n2)N1 (racemic) | 300
10 | O=C1NC2(CC2c2ccc3cccc(OCc4ccccc4)c3n2)C(=O)N1C1CCCCC1 (racemic) | 300
11 | CN1C(=O)NC2(CC2c2ccc3cccc(OCc4ccccc4)c3n2)C1=O (racemic) | 100
12 | O=C1NC2(CC2c2ccc3cccc(OCc4ccccc4)c3n2)C(=O)N1c1ccc(Cl)cc1 (racemic) | 300
13 | CCC(CO)N1C(=O)NC2(CC2c2ccc3cccc(OCc4ccccc4)c3n2)C1=O (racemic) | 30
14 | COc1ccc(N2C(=O)NC3(CC3c3ccc4cccc(OCc5ccccc5)c4n3)C2=O)cc1 (racemic) | 30

Tested on: Mus musculus
Assay: Anticonvulsant activity in ip dosed Kunming mouse assessed as protection against subcutaneous pentylenetetrazole-induced seizure after 0.5 hrs
Assay type: functional
Details: read-out: MED
How it was run: (§2)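 Male Kunming mice (20 ± 2.0 g) were given ip doses of 30, 100 or 300 mg/kg in 0.5% methylcellulose, one to four mice per dose. They were then challenged with subcutaneous pentylenetetrazole dissolved in 0.9% saline at 0.5 h and 4.0 h. Protection was the absence of even a threshold seizure (a single clonic spasm lasting at least 5 s). The value is the minimal dose active in half or more of the mice.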

Row | SMILES | minimal effective dose [mg/kg]
15 | O=C1NC(=O)C2(CC2c2ccc3cccc(OCc4ccccc4)c3n2)N1 (racemic) | 300
16 | O=C1NC2(CC2c2ccc3cccc(OCc4ccccc4)c3n2)C(=O)N1C1CCCCC1 (racemic) | 300
17 | CCC(CO)N1C(=O)NC2(CC2c2ccc3cccc(OCc4ccccc4)c3n2)C1=O (racemic) | 100
18 | O=C1NC2(CC2c2ccc3cccc(OCc4ccccc4)c3n2)C(=O)N1c1cc(Cl)cc(Cl)c1 (racemic) | 300
19 | COc1ccc(N2C(=O)NC3(CC3c3ccc4cccc(OCc5ccccc5)c4n3)C2=O)cc1 (racemic) | 300

Tested on: Mus musculus
Assay: Anticonvulsant activity in Kunming mouse assessed as protection against subcutaneous pentylenetetrazole-induced seizure at 300 mg/kg, ip after 0.5 hrs
Assay type: functional, organism-based
Parameters: dose 300 mg/kg
Details: not given
How it was run: as §2

Row | SMILES | Activity
20 | O=C1NC2(CC2c2ccc3cccc(OCc4ccccc4)c3n2)C(=O)N1c1ccc(F)cc1 (racemic) | inactive
21 | O=C1NC2(CC2c2ccc3cccc(OCc4ccccc4)c3n2)C(=O)N1c1ccccc1 (racemic) | inactive
22 | CN1C(=O)NC2(CC2c2ccc3cccc(OCc4ccccc4)c3n2)C1=O (racemic) | inactive
23 | O=C1NC2(CC2c2ccc3cccc(OCc4ccccc4)c3n2)C(=O)N1c1ccc(Br)cc1 (racemic) | inactive
24 | O=C1NC2(CC2c2ccc3cccc(OCc4ccccc4)c3n2)C(=O)N1c1ccc(Cl)cc1 (racemic) | inactive

Tested on: Mus musculus
Assay: Anticonvulsant activity in ip dosed Kunming mouse assessed as protection against subcutaneous pentylenetetrazole-induced seizure after 4 hrs
Assay type: functional
Details: read-out: MED
How it was run: as §2

Row | SMILES | minimal effective dose [mg/kg]
25 | CN1C(=O)NC2(CC2c2ccc3cccc(OCc4ccccc4)c3n2)C1=O (racemic) | 300
26 | CCC(CO)N1C(=O)NC2(CC2c2ccc3cccc(OCc4ccccc4)c3n2)C1=O (racemic) | 300

Tested on: Mus musculus
Assay: Neurotoxicity in Kunming mouse assessed as minimal motor impairment at 300 mg/kg, ip after 4 hrs by rotarod test
Assay type: toxicity, organism-based
Parameters: dose 300 mg/kg, route intraperitoneal
Details: in vivo
How it was run: (§3)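 Rotorod screen in trained male Kunming mice dosed ip at 30, 100 or 300 mg/kg in 0.5% methylcellulose, read at 0.5 h and 4.0 h. Mice were placed on a knurled rod 1 in. in diameter turning at 6 rpm. Impairment was failure to stay on the rod for at least 1 min in each of four trials. The value is the minimal dose affecting half or more of the mice.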

Row | SMILES | Activity
27 | O=C1NC(=O)C2(CC2c2ccc3cccc(OCc4ccccc4)c3n2)N1 (racemic) | Non-toxic
28 | CCC(CO)N1C(=O)NC2(CC2c2ccc3cccc(OCc4ccccc4)c3n2)C1=O (racemic) | Non-toxic
29 | O=C1NC2(CC2c2ccc3cccc(OCc4ccccc4)c3n2)C(=O)N1c1cc(Cl)cc(Cl)c1 (racemic) | Non-toxic
30 | COc1ccc(N2C(=O)NC3(CC3c3ccc4cccc(OCc5ccccc5)c4n3)C2=O)cc1 (racemic) | Non-toxic

Tested on: Mus musculus
Assay: Anticonvulsant activity in ip dosed Kunming mouse assessed as protection against maximal electroshock-induced seizure after 4 hrs
Assay type: functional
Details: read-out: MED
How it was run: as §1

Row | SMILES | minimal effective dose [mg/kg]
31 | O=C1NC2(CC2c2ccc3cccc(OCc4ccccc4)c3n2)C(=O)N1c1ccccc1 (racemic) | 300
32 | O=C1NC2(CC2c2ccc3cccc(OCc4ccccc4)c3n2)C(=O)N1C1CCCCC1 (racemic) | 300
33 | O=C1NC2(CC2c2ccc3cccc(OCc4ccccc4)c3n2)C(=O)N1c1ccc(Br)cc1 (racemic) | 300
34 | CCC(CO)N1C(=O)NC2(CC2c2ccc3cccc(OCc4ccccc4)c3n2)C1=O (racemic) | 30
35 | COc1ccc(N2C(=O)NC3(CC3c3ccc4cccc(OCc5ccccc5)c4n3)C2=O)cc1 (racemic) | 100

Tested on: Mus musculus
Assay: Anticonvulsant activity in Kunming mouse assessed as protection against subcutaneous pentylenetetrazole-induced seizure at 300 mg/kg, ip after 4 hrs
Assay type: functional, organism-based
Parameters: dose 300 mg/kg
Details: not given
How it was run: as §2

Row | SMILES | Activity
36 | O=C1NC2(CC2c2ccc3cccc(OCc4ccccc4)c3n2)C(=O)N1c1ccc(F)cc1 (racemic) | inactive
37 | O=C1NC2(CC2c2ccc3cccc(OCc4ccccc4)c3n2)C(=O)N1c1ccccc1 (racemic) | inactive
38 | O=C1NC(=O)C2(CC2c2ccc3cccc(OCc4ccccc4)c3n2)N1 (racemic) | inactive
39 | O=C1NC2(CC2c2ccc3cccc(OCc4ccccc4)c3n2)C(=O)N1C1CCCCC1 (racemic) | inactive
40 | O=C1NC2(CC2c2ccc3cccc(OCc4ccccc4)c3n2)C(=O)N1c1ccc(Br)cc1 (racemic) | inactive
41 | O=C1NC2(CC2c2ccc3cccc(OCc4ccccc4)c3n2)C(=O)N1c1ccc(Cl)cc1 (racemic) | inactive
42 | O=C1NC2(CC2c2ccc3cccc(OCc4ccccc4)c3n2)C(=O)N1c1cc(Cl)cc(Cl)c1 (racemic) | inactive
43 | COc1ccc(N2C(=O)NC3(CC3c3ccc4cccc(OCc5ccccc5)c4n3)C2=O)cc1 (racemic) | inactive

Tested on: Mus musculus
Assay: Anticonvulsant activity in Kunming mouse assessed as protection against maximal electroshock-induced seizure at 300 mg/kg, ip after 0.5 hrs
Assay type: functional, organism-based
Parameters: dose 300 mg/kg
Details: not given
How it was run: as §1

Row | SMILES | Activity
44 | O=C1NC2(CC2c2ccc3cccc(OCc4ccccc4)c3n2)C(=O)N1c1ccccc1 (racemic) | inactive
45 | O=C1NC2(CC2c2ccc3cccc(OCc4ccccc4)c3n2)C(=O)N1c1ccc(Br)cc1 (racemic) | inactive
46 | O=C1NC2(CC2c2ccc3cccc(OCc4ccccc4)c3n2)C(=O)N1c1cc(Cl)cc(Cl)c1 (racemic) | inactive

Tested on: Mus musculus
Assay: Neurotoxicity in Kunming mouse assessed as minimal motor impairment at 300 mg/kg, ip after 0.5 hrs by rotarod test
Assay type: toxicity, organism-based
Parameters: dose 300 mg/kg, route intraperitoneal
Details: in vivo
How it was run: as §3

Row | SMILES | Activity
47 | O=C1NC2(CC2c2ccc3cccc(OCc4ccccc4)c3n2)C(=O)N1c1ccc(F)cc1 (racemic) | Non-toxic
48 | O=C1NC2(CC2c2ccc3cccc(OCc4ccccc4)c3n2)C(=O)N1C1CCCCC1 (racemic) | Non-toxic
49 | CN1C(=O)NC2(CC2c2ccc3cccc(OCc4ccccc4)c3n2)C1=O (racemic) | Non-toxic
50 | CCC(CO)N1C(=O)NC2(CC2c2ccc3cccc(OCc4ccccc4)c3n2)C1=O (racemic) | Non-toxic
51 | COc1ccc(N2C(=O)NC3(CC3c3ccc4cccc(OCc5ccccc5)c4n3)C2=O)cc1 (racemic) | Non-toxic

Tested on: Mus musculus
Assay: Protective index, ratio of TD50 for ip dosed Kunming mouse to ED50 for ip dosed Kunming mouse by maximal electroshock seizure test
Assay type: functional
Details: not given

Row | SMILES | Ratio TD50/ED50
52 | CCC(CO)N1C(=O)NC2(CC2c2ccc3cccc(OCc4ccccc4)c3n2)C1=O (racemic) | 26.8
53 | COc1ccc(N2C(=O)NC3(CC3c3ccc4cccc(OCc5ccccc5)c4n3)C2=O)cc1 (racemic) | 22.2

Tested on: Mus musculus
Assay: Anticonvulsant activity in ip dosed Kunming mouse assessed as protection against maximal electroshock-induced seizure
Assay type: functional
Details: not given

Row | SMILES | ED50 [mg/kg]
54 | CCC(CO)N1C(=O)NC2(CC2c2ccc3cccc(OCc4ccccc4)c3n2)C1=O (racemic) | 8.6
55 | COc1ccc(N2C(=O)NC3(CC3c3ccc4cccc(OCc5ccccc5)c4n3)C2=O)cc1 (racemic) | 19.5

Tested on: Mus musculus
Assay: Protective index, ratio of TD50 for ip dosed Kunming mouse to ED50 for ip dosed Kunming mouse by subcutaneous pentylenetetrazole induced seizure test
Assay type: functional
Details: not given

Row | SMILES | Ratio TD50/ED50
56 | CCC(CO)N1C(=O)NC2(CC2c2ccc3cccc(OCc4ccccc4)c3n2)C1=O (racemic) | 1.7
57 | COc1ccc(N2C(=O)NC3(CC3c3ccc4cccc(OCc5ccccc5)c4n3)C2=O)cc1 (racemic) | 1.6

Tested on: Mus musculus
Assay: Anticonvulsant activity in Kunming mouse assessed as protection against maximal electroshock-induced seizure at 300 mg/kg, ip after 4 hrs
Assay type: functional, organism-based
Parameters: dose 300 mg/kg
Details: not given
How it was run: as §1

Row | SMILES | Activity
58 | O=C1NC2(CC2c2ccc3cccc(OCc4ccccc4)c3n2)C(=O)N1c1ccc(F)cc1 (racemic) | inactive
59 | O=C1NC(=O)C2(CC2c2ccc3cccc(OCc4ccccc4)c3n2)N1 (racemic) | inactive
60 | CN1C(=O)NC2(CC2c2ccc3cccc(OCc4ccccc4)c3n2)C1=O (racemic) | inactive
61 | O=C1NC2(CC2c2ccc3cccc(OCc4ccccc4)c3n2)C(=O)N1c1ccc(Cl)cc1 (racemic) | inactive
62 | O=C1NC2(CC2c2ccc3cccc(OCc4ccccc4)c3n2)C(=O)N1c1cc(Cl)cc(Cl)c1 (racemic) | inactive

Tested on: Mus musculus
Assay: Anticonvulsant activity in ip dosed Kunming mouse assessed as protection against subcutaneous pentylenetetrazole-induced seizure
Assay type: functional
Details: not given
How it was run: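 Median effective dose in male Kunming mice, groups of 10, given a range of ip doses until at least three points fell between 10–90% seizure protection.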

Row | SMILES | ED50 [mg/kg]
63 | CCC(CO)N1C(=O)NC2(CC2c2ccc3cccc(OCc4ccccc4)c3n2)C1=O (racemic) | 212
64 | COc1ccc(N2C(=O)NC3(CC3c3ccc4cccc(OCc5ccccc5)c4n3)C2=O)cc1 (racemic) | 279
